# According to ChEMBL document CHEMBL5058577, “EUbOPEN Chemogenomics Library 2 (Multiplex)” (2022):
# Tested on: HEK-293T
# Assay: Multiplex assay against HEK293T
# Format: toxicity, cell-based
# Settings: human
# In short: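 Cells were classed with CellPathfinder machine-learning gating, first as Hoechst high-intensity objects or normal cells, then (normal cells) as healthy, pyknosed or fragmented nuclei, and finally (pyknosed cells) as mitotic or apoptotic. Staining of live cells at seeding used Hoechst33342, BioTracker Green Microtubule Cytoskeleton Dye, MitoTracker Red and Annexin V Alexa Fluor 680, with imaging on a CQ1 microscope at 37°C and 5% CO2 after compound addition. Tubulin, mitochondrial-mass and membrane-permeability phenotypes are per cents of healthy-nucleus cells.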
# [1] = 12 h, 1 µM, compound concentration 1 uM, replicate 1
# [2] = 12 h, 1 µM, compound concentration 1 uM, replicate 2
# [3] = 12 h, 10 µM, compound concentration 10 uM, replicate 1
# [4] = 12 h, 10 µM, compound concentration 10 uM, replicate 2
# [5] = 24 h, 1 µM, compound concentration 1 uM, replicate 1
# [6] = 24 h, 1 µM, compound concentration 1 uM, replicate 2
# [7] = 24 h, 10 µM, compound concentration 10 uM, replicate 1
# [8] = 24 h, 10 µM, compound concentration 10 uM, replicate 2
# [9] = 48 h, 1 µM, compound concentration 1 uM, replicate 1
# [10] = 48 h, 1 µM, compound concentration 1 uM, replicate 2
# [11] = 48 h, 10 µM, compound concentration 10 uM, replicate 1
# [12] = 48 h, 10 µM, compound concentration 10 uM, replicate 2
structure (smiles),measurement,setting,value
Cl.Clc1ccc2nsnc2c1NC1=NCCN1 [TIZANIDINE HYDROCHLORIDE],Population Apoptotic (%),[1],39%
same,Population Fragmented Nuclei (%),[1],9%
same,Population Healthy Nuclei (%),[1],80%
same,Population Hoechst High Intensity Objects (%),[1],8%
same,Population Membrane Permeable-Phenotype (%),[1],0%
same,Population Mitochondria Different-Phenotype (%),[1],36%
same,Population Mitotic Cells (%),[1],60%
same,Population Normal (%),[1],91%
same,Population Pyknosed Nuclei (%),[1],9%
same,Population Tubulin-Different-Phenotype (%),[1],26%
same,Total Cell Count,[1],474
same,Population Apoptotic (%),[2],44%
same,Population Fragmented Nuclei (%),[2],2%
same,Population Healthy Nuclei (%),[2],83%
same,Population Hoechst High Intensity Objects (%),[2],9%
same,Population Mitochondria Different-Phenotype (%),[2],62%
same,Population Mitotic Cells (%),[2],55%
same,Population Normal (%),[2],90%
same,Population Pyknosed Nuclei (%),[2],13%
same,Population Tubulin-Different-Phenotype (%),[2],20%
same,Total Cell Count,[2],373
same,Population Apoptotic (%),[3],30%
same,Population Fragmented Nuclei (%),[3],9%
same,Population Healthy Nuclei (%),[3],80%
same,Population Hoechst High Intensity Objects (%),[3],6%
same,Population Membrane Permeable-Phenotype (%),[3],0%
same,Population Mitochondria Different-Phenotype (%),[3],45%
same,Population Mitotic Cells (%),[3],70%
same,Population Normal (%),[3],93%
same,Population Pyknosed Nuclei (%),[3],9%
same,Population Tubulin-Different-Phenotype (%),[3],32%
same,Total Cell Count,[3],450
same,Population Apoptotic (%),[4],46%
same,Population Fragmented Nuclei (%),[4],7%
same,Population Healthy Nuclei (%),[4],79%
same,Population Hoechst High Intensity Objects (%),[4],4%
same,Population Mitochondria Different-Phenotype (%),[4],67%
same,Population Mitotic Cells (%),[4],53%
same,Population Normal (%),[4],95%
same,Population Pyknosed Nuclei (%),[4],13%
same,Population Tubulin-Different-Phenotype (%),[4],27%
same,Total Cell Count,[4],343
same,Population Apoptotic (%),[5],32%
same,Population Fragmented Nuclei (%),[5],11%
same,Population Healthy Nuclei (%),[5],79%
same,Population Hoechst High Intensity Objects (%),[5],4%
same,Population Membrane Permeable-Phenotype (%),[5],0%
same,Population Mitochondria Different-Phenotype (%),[5],20%
same,Population Mitotic Cells (%),[5],67%
same,Population Normal (%),[5],95%
same,Population Pyknosed Nuclei (%),[5],8%
same,Population Tubulin-Different-Phenotype (%),[5],17%
same,Total Cell Count,[5],597
same,Population Apoptotic (%),[6],45%
same,Population Fragmented Nuclei (%),[6],10%
same,Population Healthy Nuclei (%),[6],80%
same,Population Hoechst High Intensity Objects (%),[6],5%
same,Population Mitochondria Different-Phenotype (%),[6],38%
same,Population Mitotic Cells (%),[6],54%
same,Population Normal (%),[6],94%
same,Population Tubulin-Different-Phenotype (%),[6],15%
same,Total Cell Count,[6],434
same,Population Apoptotic (%),[7],32%
same,Population Fragmented Nuclei (%),[7],11%
same,Population Healthy Nuclei (%),[7],78%
same,Population Hoechst High Intensity Objects (%),[7],5%
same,Population Membrane Permeable-Phenotype (%),[7],1%
same,Population Mitochondria Different-Phenotype (%),[7],23%
same,Population Mitotic Cells (%),[7],67%
same,Population Normal (%),[7],94%
same,Population Pyknosed Nuclei (%),[7],9%
same,Population Tubulin-Different-Phenotype (%),[7],18%
same,Total Cell Count,[7],621
same,Population Apoptotic (%),[8],29%
same,Population Fragmented Nuclei (%),[8],10%
same,Population Healthy Nuclei (%),[8],81%
same,Population Hoechst High Intensity Objects (%),[8],6%
same,Population Membrane Permeable-Phenotype (%),[8],0%
same,Population Mitochondria Different-Phenotype (%),[8],46%
same,Population Mitotic Cells (%),[8],70%
same,Population Normal (%),[8],93%
same,Population Pyknosed Nuclei (%),[8],7%
same,Total Cell Count,[8],443
same,Population Apoptotic (%),[9],17%
same,Population Fragmented Nuclei (%),[9],16%
same,Population Healthy Nuclei (%),[9],77%
same,Population Hoechst High Intensity Objects (%),[9],2%
same,Population Membrane Permeable-Phenotype (%),[9],3%
same,Population Mitochondria Different-Phenotype (%),[9],13%
same,Population Mitotic Cells (%),[9],82%
same,Population Normal (%),[9],97%
same,Population Pyknosed Nuclei (%),[9],6%
same,Population Tubulin-Different-Phenotype (%),[9],10%
same,Total Cell Count,[9],1005
same,Population Apoptotic (%),[10],33%
same,Population Fragmented Nuclei (%),[10],14%
same,Population Healthy Nuclei (%),[10],79%
same,Population Hoechst High Intensity Objects (%),[10],3%
same,Population Membrane Permeable-Phenotype (%),[10],1%
same,Population Mitochondria Different-Phenotype (%),[10],19%
same,Population Mitotic Cells (%),[10],66%
same,Population Normal (%),[10],96%
same,Population Tubulin-Different-Phenotype (%),[10],7%
same,Total Cell Count,[10],661
same,Population Apoptotic (%),[11],24%
same,Population Fragmented Nuclei (%),[11],19%
same,Population Healthy Nuclei (%),[11],74%
same,Population Hoechst High Intensity Objects (%),[11],3%
same,Population Membrane Permeable-Phenotype (%),[11],1%
same,Population Mitochondria Different-Phenotype (%),[11],13%
same,Population Mitotic Cells (%),[11],75%
same,Population Normal (%),[11],96%
same,Population Pyknosed Nuclei (%),[11],5%
same,Population Tubulin-Different-Phenotype (%),[11],10%
same,Total Cell Count,[11],995
same,Population Apoptotic (%),[12],25%
same,Population Fragmented Nuclei (%),[12],13%
same,Population Healthy Nuclei (%),[12],81%
same,Population Hoechst High Intensity Objects (%),[12],5%
same,Population Mitochondria Different-Phenotype (%),[12],23%
same,Population Normal (%),[12],94%
same,Population Pyknosed Nuclei (%),[12],4%
same,Population Tubulin-Different-Phenotype (%),[12],19%
same,Total Cell Count,[12],600
